Published values from different studies.
Protocols differ between the studies behind these lines.
PKN1: Serine/threonine-protein kinase N1 (PKN1, Homo sapiens, UniProt Q16512)
HRH1: Histamine H1 receptor (HRH1, Homo sapiens, UniProt P35367)
PADI4: Protein-arginine deiminase type-4 (PADI4, Homo sapiens, UniProt Q9UM07)
MAOB: Amine oxidase [flavin-containing] B (MAOB, Homo sapiens, UniProt P27338)
CA9: Carbonic anhydrase 9 (CA9, Homo sapiens, UniProt Q16790)

Compound	target	test	system	setting	quantity	result
O=C(c1ccc(Cl)cc1)N(Cc1ccccc1)C1CCCCC1	Endothelin receptor type B (EDNRB, Homo sapiens, UniProt P24530)	cell-free assay		10 µM	inhibition	3.4%
COc1cc(N2CCOCC2)ccc1NC(=O)c1csc(-c2cccnc2)n1	PKN1	enzyme activity, inhibitor		1 µM	activity vs control	87%
CN(C)CCOC1c2ccccc2C=Cc2ccccc21	HRH1	binding			koff	0.00015 s⁻¹
N=C(CCl)NCCC[C@H](NC(=O)c1ccccc1)c1nn[nH]n1	PADI4	enzyme activity, inhibitor			kinact/KI	287 M⁻¹ s⁻¹
CN1CCN(C2c3ccccc3C=Cc3ccccc32)CC1	HRH1	binding			kon	117000 M⁻¹ s⁻¹
COc1cc([N+](=O)[O-])ccc1NC(=O)c1ccccc1O	MAOB	enzyme activity, inhibitor		1 µM, 20 min	inhibition	7%
CCOC(=O)C1CSc2[nH]c(=O)sc2C1c1cn(-c2ccccc2)nc1-c1ccccc1 (centres unmarked)	CA9	enzyme activity, inhibitor		1 µM	inhibition	43.6%
O=C(Nc1ccc(Br)cc1)c1cc2ccccc2cc1O	MAOB	enzyme activity, inhibitor		1 µM, 20 min	inhibition	72%
CCOC(=O)C1CSc2[nH]c(=O)sc2C1c1cn(-c2ccccc2)nc1-c1ccc(Br)cc1 (centres unmarked)	CA9	enzyme activity, inhibitor		10 µM	inhibition	80.5%
O=C(Nc1ccc([N+](=O)[O-])cc1Cl)c1ccccc1O	MAOB	enzyme activity, inhibitor		1 µM, 20 min	inhibition	14%
CC(=O)Nc1cccc(-n2c(=O)n(C3CC3)c(=O)c3c(Nc4ccc(I)cc4F)n(C)c(=O)c(C)c32)c1	PKN1	enzyme activity, inhibitor		1 µM	activity vs control	97%
Cc1ccc(C(=O)Nc2ccc([N+](=O)[O-])cc2C(F)(F)F)cc1	MAOB	enzyme activity, inhibitor		1 µM, 20 min	inhibition	69%
Cc1cc(F)ccc1-c1nc(NCCN=C(N)NC#N)nc2c1ccc(=O)n2-c1c(F)cccc1F	PKN1	enzyme activity, inhibitor		1 µM	activity vs control	90%
N=C(N)NCCC[C@H](NC(=O)[C@H](CC(=O)O)NC(=O)[C@H](Cc1c[nH]c2ccccc12)NC(=O)[C@H](CCCNC(=N)N)NC(=O)[C@@H](N)Cc1ccccc1)C(=O)N[C@@H](Cc1ccccc1)C(=O)NCC(=O)O	Melanocortin receptor 5 (Mus musculus, UniProt P41149)	cAMP, agonist	HEK293		Emax	90%
CC(C)(C)n1nnc([C@H](CCCNC(=N)CCl)NC(=O)c2ccc(-c3ccccc3)cc2)n1	PADI4	enzyme activity, inhibitor			kinact/KI	102 M⁻¹ s⁻¹
O=C(Nc1ccccc1)c1ccccc1O	MAOB	enzyme activity, inhibitor		1 µM, 20 min	inhibition	5%
Cc1cccnc1C(=O)Nc1ccc(N2C(=O)c3ccccc3C2=O)c(Cl)c1	Metabotropic glutamate receptor 1 (GRM1, Homo sapiens, UniProt Q13255)	calcium signal, positive allosteric modulator	T-REx-293		Emax	91%
NNCCc1ccc(NC(=O)CCCc2ccccc2)cc1	MAOB	enzyme activity, inhibitor			KI (inactivation)	6.5 µM

Compound	target	test	system	setting	quantity	result
Cn1cc(-c2cc3c(N4CCN(c5ncc([C@@](C)(N)c6ccc(F)cc6)cn5)CC4)ncnn3c2)cn1	PKN1	enzyme activity, inhibitor		1 µM	activity vs control	87%
N=C(CCl)NCCC[C@H](NC(=O)c1ccccc1C(=O)O)c1nn[nH]n1	PADI4	enzyme activity, inhibitor			kinact/KI	2660 M⁻¹ s⁻¹
COc1cc2ncn(-c3cc(OCc4ccccc4C(F)(F)F)c(C(N)=O)s3)c2cc1OC	PKN1	enzyme activity, inhibitor		1 µM	activity vs control	56%
CN1CCC(=C2c3ccccc3CCc3cccnc32)CC1	HRH1	binding			kon	533000 M⁻¹ s⁻¹
CCOC(=O)C1CSc2[nH]c(=O)sc2C1c1cn(-c2ccccc2)nc1-c1ccc(Cl)cc1 (centres unmarked)	CA9	enzyme activity, inhibitor		0.1 µM	inhibition	36%
O=C(Nc1cccc(Cl)c1)c1ccc([N+](=O)[O-])cc1Cl	MAOB	enzyme activity, inhibitor		1 µM, 20 min	inhibition	36%
C=CC(=O)Nc1cccc(Oc2nc(Nc3ccc(N4CCN(C)CC4)cc3OC)ncc2Cl)c1	PKN1	enzyme activity, inhibitor		1 µM	activity vs control	84%
CN1CCC(C2c3ccccc3CCc3ccccc32)CC1	HRH1	binding			koff	0.000475 s⁻¹
CNC(=O)c1cccc2cc(Oc3ccnc4cc(OCC5(N)CC5)c(OC)cc34)ccc12	PKN1	enzyme activity, inhibitor		1 µM	activity vs control	92%
CCOC(=O)C1CSc2[nH]c(=O)sc2C1c1cn(-c2ccccc2)nc1-c1ccc(C)cc1 (centres unmarked)	CA9	enzyme activity, inhibitor		1 µM	inhibition	61.4%
CC(C)(C)n1nnc([C@H](CCCNC(=N)CF)NC(=O)c2ccccc2)n1	PADI4	enzyme activity, inhibitor			kinact/KI	4.33 M⁻¹ s⁻¹
Cc1ccc(-c2nn(-c3ccccc3)cc2C2c3sc(=O)[nH]c3SC3C(=O)N(c4ccccc4)C(=O)C32)cc1 (centres unmarked)	CA9	enzyme activity, inhibitor		1 µM	inhibition	63.2%
Cc1cc([N+](=O)[O-])ccc1NC(=O)c1ccccc1	MAOB	enzyme activity, inhibitor		1 µM, 20 min	inhibition	7%
Cn1c(=O)n(-c2ccc(C(C)(C)C#N)cc2)c2c3cc(-c4cnc5ccccc5c4)ccc3ncc21	PKN1	enzyme activity, inhibitor		1 µM	activity vs control	84%
N#CC1CSc2[nH]c(=O)sc2C1c1cn(-c2ccccc2)nc1-c1ccc(Br)cc1 (centres unmarked)	CA9	enzyme activity, inhibitor		10 µM	inhibition	88.5%
CC1=C(C(=O)Nc2ccc([N+](=O)[O-])cc2Cl)Cc2ccccc21	MAOB	enzyme activity, inhibitor		1 µM, 20 min	inhibition	44%
O=[N+]([O-])c1ccc(O[C@H]2O[C@H](CO)[C@@H](O)[C@H](O)[C@@H]2O)cc1	Beta-mannosidase (Bacteroides thetaiotaomicron, UniProt Q8AAK6)	enzyme activity, substrate, absorbance		pH 5.6	Km	390 µM
